Measurements from ChEMBL document CHEMBL1121729, “N*-N*-S* tridentate ligand system as potential antitumor agents” (1981).

Legend:
P388 [1] = assay: Antitumor activity against P-388 lymphocytic leukemia implanted CDF1 mice to that of control when 100 mg/kg compound administered; assay type: functional, Mus musculus
Outline: (§1)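 CDF1 mice given 10^6 P-388 lymphocytic leukemia cells ip on day 0; drug given ip as a suspension in klucel or in saline plus Tween 80 on days 1, 5 and 9, starting 24 h after tumor transplantation; six mice per group. Read-outs are treated/control (T/C, %) and body weight change in g as treated/control.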

P388 [2] = assay: Antitumor activity against P-388 lymphocytic leukemia implanted CDF1 mice to that of control when 200 mg/kg compound administered; assay type: functional, Mus musculus; outline: as §1
P388 [3] = assay: Antitumor activity against P-388 lymphocytic leukemia implanted CDF1 mice to that of control when 400 mg/kg compound administered; toxic; assay type: functional, organism-based; set-up: dose 400 mg/kg; settings: Mus musculus; outline: as §1
P388 [4] = assay: Change in body weight of P-388 lymphocytic leukemia implanted CDF1 mice to that of control when 200 mg/kg compound administered; T/C= 1/1.3; assay type: functional, Mus musculus; outline: as §1
P388 [5] = assay: Change in body weight of P-388 lymphocytic leukemia implanted CDF1 mice to that of control when 100 mg/kg compound administered; T/C= -0.2/1.3; assay type: functional, Mus musculus; outline: as §1
P388 [6] = assay: Antitumor activity against P-388 lymphocytic leukemia implanted CDF1 mice to that of control when 400 mg/kg compound administered; assay type: functional, Mus musculus; outline: as §1
P388 [7] = assay: Change in body weight of P-388 lymphocytic leukemia implanted CDF1 mice to that of control when 200 mg/kg compound administered; T/C= 2.1/1.3; assay type: functional, Mus musculus; outline: as §1
P388 [8] = assay: Change in body weight of P-388 lymphocytic leukemia implanted CDF1 mice to that of control when 400 mg/kg compound administered; T/C= 0.8/1.3; assay type: functional, Mus musculus; outline: as §1
P388 [9] = assay: Change in body weight of P-388 lymphocytic leukemia implanted CDF1 mice to that of control when 100 mg/kg compound administered; T/C= 3.3/1.3; assay type: functional, Mus musculus; outline: as §1
L1210 [10] = assay: Growth inhibition of cultured L-1210 cells after 48-h exposure to compound at 1.6 x 10E-8 M/mL in trail 1; assay type: functional; settings: Mus musculus, L1210, 48 h
L1210 [11] = assay: Growth inhibition of cultured L-1210 cells after 48-h exposure to compound at 1.6 x 10E-8 M/mL in trail 2; assay type: functional; settings: Mus musculus, L1210, 48 h
L1210 [12] = assay: Growth inhibition of cultured L-1210 cells after 48-h exposure to compound at 4 x 10E-9 M/mL in trail 1; assay type: functional; settings: Mus musculus, L1210, 48 h
P388 [13] = assay: Change in body weight of P-388 lymphocytic leukemia implanted CDF1 mice to that of control when 200 mg/kg compound administered; T/C=1.5/0.5; assay type: functional, Mus musculus; outline: as §1
P388 [14] = assay: Change in body weight of P-388 lymphocytic leukemia implanted CDF1 mice to that of control when 400 mg/kg compound administered; T/C= -0.8/5; assay type: functional, Mus musculus; outline: as §1
Sarcoma-180 [15] = assay: Growth inhibition of cultured Sarcoma 180 cells after 48-h exposure to compound at 1.6 x 10E-8 M/mL in trail 1; assay type: functional; settings: Mus musculus, Sarcoma-180, 48 h
Sarcoma-180 [16] = assay: Growth inhibition of cultured Sarcoma 180 cells after 48-h exposure to compound at 1.6 x 10E-8 M/mL in trail 2; assay type: functional; settings: Mus musculus, Sarcoma-180, 48 h
Sarcoma-180 [17] = assay: Growth inhibition of cultured Sarcoma cells after 48-h exposure to compound at 4 x 10E-9 M/mL in trail 1; assay type: functional; settings: Mus musculus, Sarcoma-180, 48 h
Sarcoma-180 [18] = assay: Growth inhibition of cultured Sarcoma cells after 48-h exposure to compound at 4 x 10E-9 M/mL in trail 2; assay type: functional; settings: Mus musculus, Sarcoma-180, 48 h
L1210 [19] = assay: Growth inhibition of cultured L-1210 cells after 48-h exposure to compound at 4 x 10E-9 M/mL in trail 2; assay type: functional; settings: Mus musculus, L1210, 48 h
P388 [20] = assay: Change in body weight of P-388 lymphocytic leukemia implanted CDF1 mice to that of control when 100 mg/kg compound administered; T/C=1.5/0.5; assay type: functional, Mus musculus; outline: as §1
P388 [21] = assay: Change in body weight of P-388 lymphocytic leukemia implanted CDF1 mice to that of control when 200 mg/kg compound administered; T/C= 1.1/5; assay type: functional, Mus musculus; outline: as §1
P388 [22] = assay: Change in body weight of P-388 lymphocytic leukemia implanted CDF1 mice to that of control when 400 mg/kg compound administered; T/C= -2.5/5; assay type: functional, Mus musculus; outline: as §1
P388 [23] = assay: Change in body weight of P-388 lymphocytic leukemia implanted CDF1 mice to that of control when 100 mg/kg compound administered; T/C= 1.5/5; assay type: functional, Mus musculus; outline: as §1

With `C/N=C(/S)c1cccc(-c2ccccn2)n1` the T/C (P388 [1]) was 91%, the T/C (P388 [2]) was 83% and the T/C (P388 [3]) was “Toxic”. It also gave a Change in weight (P388 [4]) of 1 and a Change in weight (P388 [5]) of -0.2.
With `CN(C)C(=S)c1cccc(-c2ccccn2)n1` the T/C (P388 [1]) was 95%, the T/C (P388 [2]) was 95% and the T/C (P388 [6]) was 91%. The Change in weight (P388 [7]) was 2.1, the Change in weight (P388 [8]) was 0.8 and the Change in weight (P388 [9]) was 3.3.
Molecule `NC(=S)c1cccc(-c2ccccn2)n1` has an inhibition at 0.016 µM (L1210 [10]) of 95%, an inhibition at 0.016 µM (L1210 [11]) of 93% and an inhibition at 0.004 µM (L1210 [12]) of 51%. It also gave a T/C (P388 [1]) of 112%, a T/C (P388 [2]) of 125% and a T/C (P388 [6]) of 143%. It also gave a Change in weight (P388 [13]) of 1.5, a Change in weight (P388 [14]) of -0.8 and an inhibition at 0.016 µM (Sarcoma-180 [15]) of 85%. It also gave an inhibition at 0.016 µM (Sarcoma-180 [16]) of 60%, an inhibition at 0.004 µM (Sarcoma-180 [17]) of 35% and an inhibition at 0.004 µM (Sarcoma-180 [18]) of 10%. For the same molecule, the inhibition at 0.004 µM (L1210 [19]) was 32% and the Change in weight (P388 [20]) was 1.5.
For `NC(=S)c1ccc2ccc3cccnc3c2n1`, the T/C (P388 [1]) was 100%, the T/C (P388 [2]) was 106% and the T/C (P388 [6]) was 112%. It also gave a Change in weight (P388 [21]) of 1.1, a Change in weight (P388 [22]) of -2.5 and a Change in weight (P388 [23]) of 1.5.
